From ChEMBL document CHEMBL2429837, “Identification of cryptotanshinone as an inhibitor of oncogenic protein tyrosine phosphatase SHP2 (PTPN11)” (J Med Chem, 2013) come the findings set out here.

The IC50 is the concentration that gives 50% inhibition.

The target in experiment [1] is T1, Tyrosine-protein phosphatase non-receptor type 9 (Homo sapiens, UniProt P43378).
T1 sequence (P43378 whole entry): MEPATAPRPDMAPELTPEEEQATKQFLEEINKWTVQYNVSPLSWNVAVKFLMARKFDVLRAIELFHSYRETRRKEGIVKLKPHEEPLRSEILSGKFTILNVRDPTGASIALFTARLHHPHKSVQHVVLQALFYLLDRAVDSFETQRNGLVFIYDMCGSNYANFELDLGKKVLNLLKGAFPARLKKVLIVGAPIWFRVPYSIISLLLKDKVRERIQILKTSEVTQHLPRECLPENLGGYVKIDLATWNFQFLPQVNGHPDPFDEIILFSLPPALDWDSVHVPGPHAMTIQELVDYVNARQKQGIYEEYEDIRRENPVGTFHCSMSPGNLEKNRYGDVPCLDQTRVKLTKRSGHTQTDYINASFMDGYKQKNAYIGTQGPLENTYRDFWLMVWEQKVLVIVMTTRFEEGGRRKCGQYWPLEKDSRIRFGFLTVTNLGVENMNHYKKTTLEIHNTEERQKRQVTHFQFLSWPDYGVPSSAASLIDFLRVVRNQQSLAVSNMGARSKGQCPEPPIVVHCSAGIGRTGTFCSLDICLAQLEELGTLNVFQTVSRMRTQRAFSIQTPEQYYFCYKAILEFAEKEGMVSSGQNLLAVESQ
Description: Inhibition of GST-tagged MEG2 (unknown origin) using phospho-EGFR Asp-Ala-Asp-Glu-Tyr[PO3H2]-Leu-Ile-Pro-Gln-Gln-Gly as substrate preincubated for 30 mins before substrate addition measured after 30 mins by phosphatase activity assay. The gist of the method:
(§1)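 GST-fusion phosphatase, purified in-house or commercial (MEG2 purchased). Enzyme and compound preincubated 30 min at room temperature in 25 mM Tris-HCl pH 7.4, 50 mM NaCl, 5 mM DTT, 2.5 mM EDTA. EGFR pTyr1018 peptide then added to 0.2 mM final and incubated 30 min at 30°C. Released phosphate read with Malachite Green at OD620 after 10 min. IC50 from 6 concentrations, three independent experiments.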

Experiment [2] has as its target Tyrosine-protein phosphatase non-receptor type 11 (Homo sapiens, UniProt Q06124, E76K). Description: Inhibition of GST-tagged full-length SHP2 E76K mutant (unknown origin) using phospho-EGFR Asp-Ala-Asp-Glu-Tyr[PO3H2]-Leu-Ile-Pro-Gln-Gln-Gly as substrate preincubated for 30 mins before substrate addition measured after 30 mins by phosphatase activity assay.
The target in experiment [3] is T2, Tyrosine-protein phosphatase non-receptor type 2 (Homo sapiens, UniProt P17706).
T2 sequence (P17706 whole entry): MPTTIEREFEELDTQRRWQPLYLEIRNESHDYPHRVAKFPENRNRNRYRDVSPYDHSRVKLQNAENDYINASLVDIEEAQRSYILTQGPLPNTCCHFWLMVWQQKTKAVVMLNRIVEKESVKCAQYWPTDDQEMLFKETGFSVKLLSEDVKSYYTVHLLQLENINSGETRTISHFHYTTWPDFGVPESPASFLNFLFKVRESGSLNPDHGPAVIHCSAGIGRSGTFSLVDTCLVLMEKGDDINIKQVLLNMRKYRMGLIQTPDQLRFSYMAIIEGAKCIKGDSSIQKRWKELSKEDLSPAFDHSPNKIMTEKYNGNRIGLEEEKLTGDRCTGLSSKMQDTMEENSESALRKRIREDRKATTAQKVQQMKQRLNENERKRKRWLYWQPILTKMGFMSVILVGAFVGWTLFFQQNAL
The experiment is described as follows: Inhibition of GST-tagged TC-PTP (unknown origin) using phospho-EGFR Asp-Ala-Asp-Glu-Tyr[PO3H2]-Leu-Ile-Pro-Gln-Gln-Gly as substrate preincubated for 30 mins before substrate addition measured after 30 mins by phosphatase activity assay. The method, boiled down: (§2)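 In-house SHP1 or purchased GST-CD45 cytoplasmic domain, GST-LAR, GST-TC-PTP preincubated with compound (6 concentrations) in 25 mM Tris-HCl pH 7.4, 50 mM NaCl, 5 mM DTT, 2.5 mM EDTA, room temperature 30 min. Phospho-EGFR pTyr1018 peptide added to 0.2 mM final, 30°C 30 min; released phosphate by Malachite Green, OD620. Three independent experiments.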

Experiment [4] concerns the target Tyrosine-protein phosphatase non-receptor type 6 (Homo sapiens, UniProt P29350). The experiment is described as follows: Inhibition of GST-tagged SHP1 PTP domain (unknown origin) using phospho-EGFR Asp-Ala-Asp-Glu-Tyr[PO3H2]-Leu-Ile-Pro-Gln-Gln-Gly as substrate preincubated for 30 mins before substrate addition measured after 30 mins by phosphatase activity assay. The method, boiled down:
as §2

The nature of experiment [5]: Growth inhibition of IL3-stimulated mouse BA/F3 cells after 48 hrs by CellTiter 96 assay. To be noted: BaF3, 48 h. Type of experiment: functional, cell-based. The method, boiled down: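 Ba/F3 cells seeded 5 × 10^3 per well in RPMI-1640 with 10% FBS and mouse IL-3 (1.0 ng/mL), grown overnight, then exposed to compound or matching DMSO for 48 h. Viable cells counted by tetrazolium-based one-solution proliferation reagent. Triplicates per experiment, three experiments; mean±S.E.M.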

For experiment [6], the target named is T3, Receptor-type tyrosine-protein phosphatase C (Homo sapiens, UniProt P08575).
T3 sequence (P08575 whole entry): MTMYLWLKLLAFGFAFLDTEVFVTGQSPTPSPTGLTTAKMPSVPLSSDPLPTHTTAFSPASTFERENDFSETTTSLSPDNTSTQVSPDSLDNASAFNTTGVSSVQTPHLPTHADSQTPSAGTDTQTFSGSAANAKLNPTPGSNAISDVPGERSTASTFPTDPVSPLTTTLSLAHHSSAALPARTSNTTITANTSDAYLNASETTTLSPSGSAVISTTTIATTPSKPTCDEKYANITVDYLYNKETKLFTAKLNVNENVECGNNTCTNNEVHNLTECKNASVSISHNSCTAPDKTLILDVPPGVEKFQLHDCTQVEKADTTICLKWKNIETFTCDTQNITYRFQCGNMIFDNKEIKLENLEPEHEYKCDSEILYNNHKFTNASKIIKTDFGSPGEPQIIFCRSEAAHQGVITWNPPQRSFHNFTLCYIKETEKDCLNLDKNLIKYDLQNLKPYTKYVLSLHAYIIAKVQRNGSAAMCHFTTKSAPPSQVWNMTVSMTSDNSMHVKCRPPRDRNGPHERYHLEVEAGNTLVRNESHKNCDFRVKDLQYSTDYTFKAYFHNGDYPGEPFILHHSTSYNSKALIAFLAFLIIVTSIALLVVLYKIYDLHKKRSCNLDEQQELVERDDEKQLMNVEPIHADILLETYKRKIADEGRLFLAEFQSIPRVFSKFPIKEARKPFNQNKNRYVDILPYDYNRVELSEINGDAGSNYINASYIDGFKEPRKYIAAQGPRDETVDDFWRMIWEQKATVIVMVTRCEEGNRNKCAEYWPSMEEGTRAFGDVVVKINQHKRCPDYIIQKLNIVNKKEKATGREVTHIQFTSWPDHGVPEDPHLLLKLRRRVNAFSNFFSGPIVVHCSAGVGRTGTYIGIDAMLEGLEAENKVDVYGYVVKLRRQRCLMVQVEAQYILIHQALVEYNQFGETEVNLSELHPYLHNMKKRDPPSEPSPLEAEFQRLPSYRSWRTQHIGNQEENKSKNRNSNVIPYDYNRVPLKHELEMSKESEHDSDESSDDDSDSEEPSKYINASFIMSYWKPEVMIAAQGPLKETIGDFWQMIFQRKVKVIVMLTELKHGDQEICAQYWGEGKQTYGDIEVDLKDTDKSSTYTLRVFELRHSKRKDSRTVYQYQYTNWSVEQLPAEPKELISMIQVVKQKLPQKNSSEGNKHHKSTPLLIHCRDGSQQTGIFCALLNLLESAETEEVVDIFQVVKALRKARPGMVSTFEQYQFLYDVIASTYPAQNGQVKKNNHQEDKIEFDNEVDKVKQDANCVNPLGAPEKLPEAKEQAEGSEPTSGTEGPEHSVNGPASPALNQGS
Description: Inhibition of GST-tagged CD45 (unknown origin) using phospho-EGFR Asp-Ala-Asp-Glu-Tyr[PO3H2]-Leu-Ile-Pro-Gln-Gln-Gly as substrate preincubated for 30 mins before substrate addition measured after 30 mins by phosphatase activity assay. The method, boiled down:
as §2

Experiment [7] concerns the target Receptor-type tyrosine-protein phosphatase F (Homo sapiens, UniProt P10586). Description: Inhibition of GST-tagged LAR (unknown origin) using phospho-EGFR Asp-Ala-Asp-Glu-Tyr[PO3H2]-Leu-Ile-Pro-Gln-Gln-Gly as substrate preincubated for 30 mins before substrate addition measured after 30 mins by phosphatase activity assay. The gist of the method: as §2
Experiment [8] deals with T4, Tyrosine-protein phosphatase non-receptor type 11 (Homo sapiens, UniProt Q06124).
T4 sequence (Q06124 whole entry): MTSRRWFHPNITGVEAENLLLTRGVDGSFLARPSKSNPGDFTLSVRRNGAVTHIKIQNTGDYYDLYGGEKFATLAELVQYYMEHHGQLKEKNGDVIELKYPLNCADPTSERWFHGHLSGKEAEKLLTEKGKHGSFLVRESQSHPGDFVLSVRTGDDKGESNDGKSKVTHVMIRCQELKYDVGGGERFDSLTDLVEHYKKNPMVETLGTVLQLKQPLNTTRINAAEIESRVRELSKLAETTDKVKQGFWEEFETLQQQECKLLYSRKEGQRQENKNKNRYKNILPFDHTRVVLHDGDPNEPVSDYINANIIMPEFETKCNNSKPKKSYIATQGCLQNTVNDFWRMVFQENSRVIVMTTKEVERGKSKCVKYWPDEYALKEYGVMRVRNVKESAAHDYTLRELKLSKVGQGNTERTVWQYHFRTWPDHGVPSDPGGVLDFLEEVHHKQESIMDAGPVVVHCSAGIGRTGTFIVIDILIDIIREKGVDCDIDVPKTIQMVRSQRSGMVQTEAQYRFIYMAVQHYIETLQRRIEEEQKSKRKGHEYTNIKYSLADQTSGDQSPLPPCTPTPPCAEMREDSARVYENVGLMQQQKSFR
The experiment is described as follows: Inhibition of wild type GST-tagged full-length SHP2 (unknown origin) using phospho-EGFR Asp-Ala-Asp-Glu-Tyr[PO3H2]-Leu-Ile-Pro-Gln-Gln-Gly as substrate preincubated for 30 mins before substrate addition measured after 30 mins by phosphatase activity assay. The method, boiled down: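 Wild-type full-length SHP2 was purified recombinant and run like the in-house GST-SHP2 assay. It was preincubated with compound 30 min at room temperature in Tris-HCl pH 7.4 buffer with NaCl, DTT and EDTA. Phospho-EGFR peptide was then added to 0.2 mM and incubated 30 min at 30°C, with Malachite Green read-out at OD620. Triplicates from one of three repeat experiments.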

For experiment [9], the target named is T4, Tyrosine-protein phosphatase non-receptor type 11. The experiment is described as follows: Inhibition of GST-tagged SHP2 PTP domain (unknown origin) using phospho-EGFR Asp-Ala-Asp-Glu-Tyr[PO3H2]-Leu-Ile-Pro-Gln-Gln-Gly as substrate preincubated for 30 mins before substrate addition measured after 30 mins by phosphatase activity assay. The method, boiled down:
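GST-SHP2 PTP domain fusion, purified in-house, 0.5 µg per reaction. Buffer 25 mM Tris-HCl pH 7.4, 50 mM NaCl, 5 mM DTT, 2.5 mM EDTA. Inhibitor pre-incubation at room temperature; substrate 0.2 mM final; reaction at 30°C. Free phosphate by Malachite Green, OD620 read after 10 min. IC50 from 6 (or 5) concentrations, three independent experiments.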

Experiment [10] has as its target T5, Tyrosine-protein phosphatase non-receptor type 1 (Homo sapiens, UniProt P18031).
T5 sequence (P18031 whole entry): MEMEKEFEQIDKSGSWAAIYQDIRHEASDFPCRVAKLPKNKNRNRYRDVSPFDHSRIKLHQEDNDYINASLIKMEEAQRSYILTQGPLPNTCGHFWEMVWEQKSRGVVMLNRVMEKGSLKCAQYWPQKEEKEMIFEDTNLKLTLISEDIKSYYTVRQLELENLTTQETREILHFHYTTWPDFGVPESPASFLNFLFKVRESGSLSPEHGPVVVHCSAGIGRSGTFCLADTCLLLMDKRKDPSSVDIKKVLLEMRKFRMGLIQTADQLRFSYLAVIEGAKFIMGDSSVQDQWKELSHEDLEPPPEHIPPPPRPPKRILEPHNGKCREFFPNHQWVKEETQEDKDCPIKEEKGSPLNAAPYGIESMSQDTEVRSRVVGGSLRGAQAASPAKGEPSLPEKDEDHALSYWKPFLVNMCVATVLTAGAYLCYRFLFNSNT
Description: Inhibition of GST-tagged PTP1B (unknown origin) using phospho-EGFR Asp-Ala-Asp-Glu-Tyr[PO3H2]-Leu-Ile-Pro-Gln-Gln-Gly as substrate preincubated for 30 mins before substrate addition measured after 30 mins by phosphatase activity assay. The method, boiled down: as §1

Tyrosine-protein phosphatase non-receptor type 6, sequence (P29350 whole entry, the tested form may be a part): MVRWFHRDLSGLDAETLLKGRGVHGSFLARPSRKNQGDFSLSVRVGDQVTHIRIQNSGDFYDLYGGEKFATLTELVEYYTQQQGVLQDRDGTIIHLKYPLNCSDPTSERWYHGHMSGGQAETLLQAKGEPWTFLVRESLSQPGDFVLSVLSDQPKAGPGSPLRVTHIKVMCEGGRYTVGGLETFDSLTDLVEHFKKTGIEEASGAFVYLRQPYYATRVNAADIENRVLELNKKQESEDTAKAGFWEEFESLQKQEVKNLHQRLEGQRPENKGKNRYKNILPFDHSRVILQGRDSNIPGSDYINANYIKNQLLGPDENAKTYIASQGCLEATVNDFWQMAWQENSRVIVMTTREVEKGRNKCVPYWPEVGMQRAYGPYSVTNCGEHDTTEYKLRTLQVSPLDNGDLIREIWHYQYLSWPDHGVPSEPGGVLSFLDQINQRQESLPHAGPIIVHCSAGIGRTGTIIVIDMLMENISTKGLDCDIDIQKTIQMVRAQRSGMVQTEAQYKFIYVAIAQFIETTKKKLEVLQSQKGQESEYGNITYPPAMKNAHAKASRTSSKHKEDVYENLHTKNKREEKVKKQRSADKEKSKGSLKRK
Tyrosine-protein phosphatase non-receptor type 11 (Homo sapiens, UniProt Q06124, E76K), sequence (Q06124 as listed by the source E76K): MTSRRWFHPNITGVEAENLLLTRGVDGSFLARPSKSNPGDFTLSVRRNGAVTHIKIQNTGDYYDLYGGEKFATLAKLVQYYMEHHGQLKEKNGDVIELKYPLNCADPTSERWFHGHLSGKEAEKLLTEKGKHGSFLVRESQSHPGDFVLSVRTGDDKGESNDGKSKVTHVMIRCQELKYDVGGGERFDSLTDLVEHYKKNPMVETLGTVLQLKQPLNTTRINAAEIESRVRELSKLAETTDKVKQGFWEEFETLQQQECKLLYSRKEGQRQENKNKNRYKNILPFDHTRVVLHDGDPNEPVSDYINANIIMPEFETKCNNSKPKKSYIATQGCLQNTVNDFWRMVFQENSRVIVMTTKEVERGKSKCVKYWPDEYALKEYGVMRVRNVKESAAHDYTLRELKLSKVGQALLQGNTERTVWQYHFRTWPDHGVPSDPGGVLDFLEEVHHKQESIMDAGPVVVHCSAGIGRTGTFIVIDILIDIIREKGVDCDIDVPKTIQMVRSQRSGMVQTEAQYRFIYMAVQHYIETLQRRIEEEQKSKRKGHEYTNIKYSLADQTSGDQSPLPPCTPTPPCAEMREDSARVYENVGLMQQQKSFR
Receptor-type tyrosine-protein phosphatase F, sequence (P10586 whole entry): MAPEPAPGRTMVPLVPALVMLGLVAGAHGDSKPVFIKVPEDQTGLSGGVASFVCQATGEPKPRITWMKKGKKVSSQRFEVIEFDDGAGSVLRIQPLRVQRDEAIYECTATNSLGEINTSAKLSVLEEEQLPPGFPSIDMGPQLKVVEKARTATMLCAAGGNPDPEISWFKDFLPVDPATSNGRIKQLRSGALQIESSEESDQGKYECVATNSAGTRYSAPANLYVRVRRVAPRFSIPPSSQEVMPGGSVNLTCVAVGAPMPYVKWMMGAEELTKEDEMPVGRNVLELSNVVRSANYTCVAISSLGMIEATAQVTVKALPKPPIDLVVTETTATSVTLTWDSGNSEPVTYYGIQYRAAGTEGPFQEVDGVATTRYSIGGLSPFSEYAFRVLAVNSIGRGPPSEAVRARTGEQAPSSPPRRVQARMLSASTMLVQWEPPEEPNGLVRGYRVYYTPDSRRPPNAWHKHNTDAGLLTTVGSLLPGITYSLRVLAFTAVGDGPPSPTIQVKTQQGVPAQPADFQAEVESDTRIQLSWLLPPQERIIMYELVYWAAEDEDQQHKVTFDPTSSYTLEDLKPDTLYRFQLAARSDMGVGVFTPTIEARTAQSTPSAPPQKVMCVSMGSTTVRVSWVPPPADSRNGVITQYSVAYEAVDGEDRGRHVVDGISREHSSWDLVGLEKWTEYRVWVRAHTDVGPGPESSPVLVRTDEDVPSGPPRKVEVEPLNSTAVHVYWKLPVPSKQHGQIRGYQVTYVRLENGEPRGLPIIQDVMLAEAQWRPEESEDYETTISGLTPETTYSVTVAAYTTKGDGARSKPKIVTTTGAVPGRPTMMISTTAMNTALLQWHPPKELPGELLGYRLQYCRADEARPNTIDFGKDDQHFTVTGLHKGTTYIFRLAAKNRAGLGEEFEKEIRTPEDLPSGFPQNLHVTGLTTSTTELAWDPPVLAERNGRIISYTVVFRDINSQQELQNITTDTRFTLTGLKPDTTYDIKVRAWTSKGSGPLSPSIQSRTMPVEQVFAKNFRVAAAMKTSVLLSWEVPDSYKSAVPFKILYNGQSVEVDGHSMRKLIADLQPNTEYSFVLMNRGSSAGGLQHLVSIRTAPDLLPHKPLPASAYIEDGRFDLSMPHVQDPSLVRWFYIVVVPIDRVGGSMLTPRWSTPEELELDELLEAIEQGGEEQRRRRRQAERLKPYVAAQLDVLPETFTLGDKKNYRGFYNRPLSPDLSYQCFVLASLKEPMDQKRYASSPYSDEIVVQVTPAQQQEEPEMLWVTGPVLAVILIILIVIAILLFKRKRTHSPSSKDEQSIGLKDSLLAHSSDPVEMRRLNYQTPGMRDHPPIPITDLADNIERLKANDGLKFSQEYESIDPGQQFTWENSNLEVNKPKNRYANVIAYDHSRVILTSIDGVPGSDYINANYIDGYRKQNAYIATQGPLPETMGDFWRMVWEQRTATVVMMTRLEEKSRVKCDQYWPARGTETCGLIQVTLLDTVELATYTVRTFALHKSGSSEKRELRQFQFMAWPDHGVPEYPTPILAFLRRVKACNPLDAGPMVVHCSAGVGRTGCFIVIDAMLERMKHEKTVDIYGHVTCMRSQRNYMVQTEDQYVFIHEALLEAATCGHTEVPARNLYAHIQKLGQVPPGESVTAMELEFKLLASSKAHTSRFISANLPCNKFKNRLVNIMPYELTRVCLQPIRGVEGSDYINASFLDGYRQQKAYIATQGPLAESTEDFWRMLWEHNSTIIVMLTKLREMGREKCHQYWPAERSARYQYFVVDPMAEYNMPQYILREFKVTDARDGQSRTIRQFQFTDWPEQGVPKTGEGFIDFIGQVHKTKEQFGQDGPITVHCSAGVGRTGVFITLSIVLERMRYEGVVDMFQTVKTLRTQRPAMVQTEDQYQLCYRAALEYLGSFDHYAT

With `C[C@H]1COC2=C1C(=O)C(=O)c1c2ccc2c1CCCC2(C)C` [CRYPTOTANSHINONE], the IC50 in experiment [1] stood at 59.4 µM; in [2], 23.9 µM; in [3] it was 55.7 µM; in [4], 39.5 µM; in experiment [5] it was 17.2 µM; in experiment [6] it was 41.4 µM. For the same compound, the IC50 was determined as 36.9 µM in [7], 45.2 µM in experiment [8], 22.5 µM in experiment [9] and 33.5 µM in [10].
For the compound `Cc1cccc2c3c(ccc12)C1=C(C(=O)C3=O)[C@@H](C)CO1` [DIHYDROTANSHINONE I], the figures for the IC50 in [4] and in [9] were 3.67 µM and 3.94 µM, respectively.
For `Cc1coc2c1C(=O)C(=O)c1c-2ccc2c(C)cccc12` [TANSHINONE I], the IC50 amounted to 1.97 µM in [4] and 2.57 µM in [9].
The like results for `Cc1coc2c1C(=O)C(=O)c1c-2ccc2c1CCCC2(C)C` [TANSHINONE IIA] were, in that order, 2.14 µM and 2.59 µM.
